IDE cell inh: inhibitors of human insulin-degrading enzyme in cells; 0.41% of 320,000 active; HEK cells, FAbetaB cleavage, fluorescence polarization; inhibition, % at 5.59 µM; P14735; AID 434962;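 active means percent inhibition above the average of all tested compounds plus 3 SD, set per screening campaign, cut at about 16% in these data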;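 further: IDE supplied by intact live HEK cells; FP after avidin binding of uncleaved biotin substrate so inhibition keeps polarization high; 0% = DMSO wells and 100% = 60 µM reference IDE inhibitor Ii1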
UBC13 polyUb: inhibitors of human UBC13 polyubiquitin chain formation; inhibition, % at 20 µM; P61088; TR-FRET; 0.47% of 330,000 active; in the data active means inhibition above about 45%, passing the limit was not always enough
PHOSPHO1 inh: blocks human PHOSPHO1 phosphatase activity. Q8TCT1. recombinant PHOSPHO1, absorbance phosphatase assay. inhibition, % at 13.3 µM. 1.1% of 290,000 active. AID 1565; in the data active means inhibition above about 60%
proCasp3 act: activates human procaspase-3; P42574; recombinant procaspase-3 D3A, Ac-DEVD-pNA absorbance 405 nm; activation, % at 8.5 µM; 0.11% of 330,000 active; AID 463141;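 active means activation above the mean of all tested compounds plus 3 SD, cut at about 21% in these data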;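 further: 0% = DMSO alone and 100% = DMSO wells spiked with extra 5 µM PC-3 D3A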
Target sequence (P42574 whole entry D9A/D28A/D175A): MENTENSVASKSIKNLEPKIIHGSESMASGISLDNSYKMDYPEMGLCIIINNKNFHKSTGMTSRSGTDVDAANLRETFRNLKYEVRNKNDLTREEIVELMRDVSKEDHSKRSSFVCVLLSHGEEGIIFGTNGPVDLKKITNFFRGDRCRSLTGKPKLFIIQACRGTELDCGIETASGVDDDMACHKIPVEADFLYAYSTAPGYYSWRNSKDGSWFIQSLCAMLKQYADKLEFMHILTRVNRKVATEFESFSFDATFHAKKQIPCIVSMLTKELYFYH
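Assay system: Procaspase-3 D3A mutant, all three cleavage aspartates alanine. Buffer or medium: Zinc-free HEPES saline buffer with Triton X-100. Times: 1 h compound preincubation, 2 h substrate hydrolysis at 25 °C. Measured by: 405 nm absorbance of p-nitroaniline, reads at 0 and 120 min. Read-out basis: percent activation relative to control range. Replicates: singlicate.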
IDE cell activ: activators of human insulin-degrading enzyme in cells; HEK cells, FAbeta-B cleavage, fluorescence polarization; 0% vehicle, 100% cell-free pure enzyme wells; activation, % at 5.96 µM; P14735; 0.073% of 340,000 active;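 active means activation above the mean of all tested compounds plus 3 SD, set per screening campaign, cut at about 17% in these data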
procasp7 counter: counter-screen: procaspase-7 (human) activation; 0.093% of 330,000 active; activation, % at 8.5 µM; recombinant procaspase-7, Ac-DEVD-pNA absorbance 405 nm; D23A/D198A/D206A triple mutant, cannot self-cleave; scale: DMSO 0, 5 µM enzyme 100; P55210;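 active means percent activation above the screen-wide mean plus 3 SD, cut at about 25% in these data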
Target sequence (P55210 whole entry D23A/D198A/D206A): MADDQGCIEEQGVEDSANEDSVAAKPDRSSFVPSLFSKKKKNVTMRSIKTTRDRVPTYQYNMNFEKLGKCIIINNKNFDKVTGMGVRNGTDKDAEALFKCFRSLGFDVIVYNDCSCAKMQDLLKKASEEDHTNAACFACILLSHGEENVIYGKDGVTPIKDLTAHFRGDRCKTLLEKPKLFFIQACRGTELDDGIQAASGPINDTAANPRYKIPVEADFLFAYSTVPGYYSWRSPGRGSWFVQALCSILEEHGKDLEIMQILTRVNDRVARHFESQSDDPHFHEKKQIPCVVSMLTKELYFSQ
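Test system: Procaspase-7 triple mutant (PC-7 D3A). Also added: Ac-DEVD-pNA substrate, 400 µM as added. Schedule: 1 h enzyme–compound preincubation and 2 h substrate reaction, both 25 °C. Signal: p-Nitroaniline absorbance at 405 nm, read at 0 and 120 min. Control set: low DMSO alone, high DMSO plus 5 µM PC-7.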
Active calls of the source: *; . = no result shown. Shown are actives, neighbours in structure and some others; about 1.9% of the full set was active somewhere.

SMILES	IDE cell inh	UBC13 polyUb	PHOSPHO1 inh	proCasp3 act	IDE cell activ	procasp7 counter
CCOC(=O)C1=C(CSc2nc(CC)c(C)cc2C#N)OC(N)=C(C#N)C1c1ccccc1 (stereo unspecified)	1	-2	89*	-22	0	-4
COc1cccc(OC)c1C(=O)Nc1ccccc1C(=O)N1CCCC1	.	-1	37	.	4	.
COc1ccc2nc(SCC(=O)NC(C)c3ccccc3)[nH]c2c1 (stereo unspecified)	-2	-5	.	-1	0	0
COc1ccc(CCNC(=S)Nc2ccc(S(=O)(=O)Nc3ncccn3)cc2)cc1OC	4	-4	67*	13	3	-3
O=C1NC(=S)S/C1=C/c1ccc(N2CCOCC2)o1	8	-204	86*	-24	-21	-28
CNC(=O)C(Sc1nc(C)nc2c1oc1ccccc12)C(C)=O (stereo unspecified)	0	-6	88*	-14	-7	-13
CNC(=S)N(Cc1cccs1)Cc1cc2cc(OC)ccc2[nH]c1=O	6	9	6	-4	34*	5
CCOC(=O)C1(CCOc2ccccc2)CCN(Cc2cccc3nonc23)CC1	1	3	60*	-5	0	-7
Cc1ccc2c(c1)c(N=O)c(O)n2Cc1ccc(Cl)cc1	3	3	29	-2	3	-5
Cc1cc2oc(=O)cc(CN3CCCCC3)c2cc1C(C)C	1	-5	0	0	3	12
COc1ccc(C=NNC(=O)c2cc(C)oc2C)cc1O	-1	-20	.	-1	5	-6
CCCCN(C)C1=Nc2cccc3cccc1c23	4	-1	63*	-3	1	-4
Cc1cc(Cl)ccc1-n1c(-c2cccnc2)n[nH]c1=S	5	4	78*	-2	0	-5
CC(/C=N/n1c(-c2ccccc2)n[nH]c1=S)=C\c1ccco1	-7	-6	84*	-16	1	-13
Oc1ccc(N2CCN(c3ncnc4sc5c(c34)CCC5)CC2)cc1	4	12	75*	-20	-1	-20
C#CCOCCOCCOCCNc1nc(N2CCN(C(=O)CCCCCCCCCCNC(=O)[C@H](CCCCN)n3cc(C[C@@H](C)CC)nn3)CC2)nc(N2CCN(C(=O)CCCCCCCCCCNC(=O)[C@H](CCCCN)n3cc(C[C@@H](C)CC)nn3)CC2)n1	-2	.	.	-13	40*	9
Cc1ccc(C(=O)N[C@@H](C)CN2C3=NC[C@H](C(C)C)N3C[C@H]2Cc2ccc(O)cc2)cc1Br	0	42	5	4	1	0
O=C(CN1C(=O)COc2ccc(S(=O)(=O)N3CCCC3)cc21)NCc1ccccn1	1	5	22	1	19*	9
COC(Cc1n[nH]c(=S)n1-c1ccccc1)OC	3	9	79*	1	1	-12
Cc1ccc(NC(=O)c2ccc(COc3ccccc3)o2)nc1	0	-7	43	-2	0	-2
Cc1ccc(S(=O)(=O)NNc2ccccc2)c(C)c1	4	.	76*	-21	-6	-18
Cc1ccc(NC(=O)c2ccc3nc(N4CCOCC4)sc3c2)c(Cl)c1	4	-10	15	4	-2	-5
CCOC(=O)CC(=O)CSc1ccc2nnc(-c3ccc(F)cc3)n2n1	2	9	81*	2	-8	-4
CC(CNS(=O)(=O)c1ccc2c(c1)NC(=O)CCS2)c1ccccc1 (stereo unspecified)	1	12	28	-2	7	4
COc1cc(C(=S)N2CCCC2)cc(OC)c1O	-1	10	76*	5	1	-18
SMILES	IDE cell inh	UBC13 polyUb	PHOSPHO1 inh	proCasp3 act	IDE cell activ	procasp7 counter
CCOC(=O)c1c(S(=O)(=O)Nc2ccc(C)cn2)c(C)n(C)c1C	7	4	23	4	0	1
S=C(NCc1cccs1)Nc1ccccc1	3	4	-26	4	3	15
CC(C)COc1ccc(CNC(=S)Nc2ccccc2)cc1Cl	3	6	38	3	3	6
COc1ccc([N+](=O)[O-])cc1NCc1ccccc1C	4	-5	60*	-7	0	-1
COc1ccc(/C=C/C(=O)Nc2ccccc2Cl)cc1S(=O)(=O)N1CCOCC1	5	1	28	0	1	-3
Cc1ccc(/C=N/c2sc3c(c2C#N)CCCCC3)o1	7	1	61*	-2	1	1
CC(=O)NCc1nnc2c3ccccc3c(-c3ccccc3)nn12	9	5	61*	-2	1	1
COCC(=O)N1CCCC(C(=O)c2ccc(-c3ccccc3)c(F)c2)C1 (stereo unspecified)	10	-3	63*	-3	-5	-1
COc1ccc(-c2nc(=S)[nH][nH]2)cc1	6	-3	96*	-4	-16	-13
CC1CCc2c(nc3nc[nH]n3c2=O)C1 (stereo unspecified)	3	-5	0	4	4	2
CC(=O)/C(=N/Nc1cccc(C)c1)N1CCOCC1	-3	-6	92*	-5	-2	-1
Cc1ccc[n+](/C(C(=S)NCc2ccco2)=C(/[O-])c2ccccc2Cl)c1	5	-8	97*	-15	-1	-12
COc1ccc(N=C2NN=C(c3ccc4c(c3)OCCO4)CS2)cc1	-1	0	98*	-11	0	-5
Cc1cccc(-c2nnc(SCC(=O)NCc3ccc4c(c3)OCO4)n2C)c1	2	-2	72*	-5	-3	11
CCCn1c(SCC(=O)Nc2ccccc2C(=O)NC2CC2)n[nH]c1=O	2	8	.	10	-5	7
Cc1cc(C)c(S(=O)(=O)N2CCCC(C(=O)NC3CCCC3)C2)c(C)c1 (stereo unspecified)	7	8	20	0	-1	4
COc1cccc(-n2ccnc2SCC(=O)NCc2ccccc2)c1	-1	6	62*	8	-1	2
COc1cccc2[nH]c3c(N4CCc5ccccc5C4)ncnc3c12	2	15	24	13	.	-2
CCOC(=O)CNC(=O)CSc1nnc(-c2ccco2)n1Cc1ccco1	-2	11	92*	4	4	-9
C=CCn1c(SCC(=O)N(C)C)nc2sc3c(c2c1=O)CCC3	9	6	12	-1	-8	12
